Measurements reported in ChEMBL document CHEMBL4024749, “Discovery of 3,5-Diphenyl-4-methyl-1,3-oxazolidin-2-ones as Novel, Potent, and Orally Available Δ-5 Desaturase (D5D) Inhibitors” (J Med Chem, 2017).

Key:
Liver [1] = experiment: Drug metabolism in mouse liver assessed as (2S,3S,4S,5R,6S)-6-(5-(4-fluorophenyl)-3-(3-methoxyphenyl)-2-oxooxazolidin-4-yloxy)-3,4,5-trihydroxytetrahydro-2H-pyran-2-carboxylic acid formation at 488 mg/kg/day, po by LC-MS/MS analysis; type: ADME, organism-based; details: in vivo
Outline: (§1)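 Mice given compound orally as dietary admixture at 488 mg kg−1 day−1; liver concentrations of parent and metabolites determined by LC/MS/MS, metabolites quantified assuming extinction coefficient equal to parent.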

[2] = Drug metabolism in human hepatocytes assessed as 3-(5-(4-fluorophenyl)-4-hydroxy-2-oxooxazolidin-3-yl)phenyl hydrogen sulfate formation by LC-MS/MS analysis; type: ADME, cell-based, Hepatocyte
Outline: (§2)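 Human or mouse hepatocytes incubated with compound; metabolites identified by LC/MS/MS and formation ratio (%) calculated as metabolite UV peak area after incubation over parent peak area before incubation × 100, assuming equal extinction coefficients.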

[3] = Drug stability in human hepatocytes by LC-MS/MS analysis; type: ADME, cell-based, Hepatocyte
Liver [4] = experiment: Drug metabolism in mouse liver assessed as 5-(4-fluorophenyl)-4-hydroxy-3-(3-methoxyphenyl)oxazolidin-2-one formation at 488 mg/kg/day, po by LC-MS/MS analysis; type: ADME, organism-based; details: in vivo; outline: as §1
[5] = Drug metabolism in human hepatocytes assessed as 5-(4-fluorophenyl)-4-hydroxy-3-(3-methoxyphenyl)oxazolidin-2-one formation by LC-MS/MS analysis; type: ADME, cell-based, Hepatocyte; outline: as §2
[6] = Drug stability in mouse hepatocytes by LC-MS/MS analysis; type: ADME, cell-based, Hepatocyte
Liver [7] = experiment: Drug metabolism in mouse liver assessed as 3-(5-(4-fluorophenyl)-4-hydroxy-2-oxooxazolidin-3-yl)phenyl hydrogen sulfate formation at 488 mg/kg/day, po by LC-MS/MS analysis; type: ADME, organism-based; details: in vivo; outline: as §1
Liver [8] = experiment: Drug metabolism in mouse liver assessed as 3-(5-(4-fluorophenyl)-2-oxooxazolidin-3-yl)phenyl hydrogen sulfate formation at 488 mg/kg/day, po by LC-MS/MS analysis; type: ADME, organism-based; details: in vivo; outline: as §1
[9] = Drug metabolism in mouse hepatocytes assessed as 5-(4-fluorophenyl)-3-(3-hydroxyphenyl)oxazolidin-2-one formation by LC-MS/MS analysis; type: ADME, cell-based, Hepatocyte; outline: as §2
[10] = Drug metabolism in mouse hepatocytes assessed as 5-(4-fluorophenyl)-4-hydroxy-3-(3-methoxyphenyl)oxazolidin-2-one formation by LC-MS/MS analysis; type: ADME, cell-based, Hepatocyte; outline: as §2
Liver [11] = experiment: Drug metabolism in mouse liver assessed as 5-(4-fluorophenyl)-3-(3-hydroxyphenyl)oxazolidin-2-one formation at 488 mg/kg/day, po by LC-MS/MS analysis; type: ADME, organism-based; details: in vivo; outline: as §1
[12] = biological target: Acyl-CoA (8-3)-desaturase (Rattus norvegicus, UniProt Q920R3); experiment: Displacement of [3H]T-3364366 from D5D in rat liver microsomal membrane preincubated for 15 mins followed by radioligand addition measured after 150 mins by TopCount microscintillation counting assay; type: cell membranes
Acyl-CoA (8-3)-desaturase (Rattus norvegicus, UniProt Q920R3), sequence (Q920R3 whole entry): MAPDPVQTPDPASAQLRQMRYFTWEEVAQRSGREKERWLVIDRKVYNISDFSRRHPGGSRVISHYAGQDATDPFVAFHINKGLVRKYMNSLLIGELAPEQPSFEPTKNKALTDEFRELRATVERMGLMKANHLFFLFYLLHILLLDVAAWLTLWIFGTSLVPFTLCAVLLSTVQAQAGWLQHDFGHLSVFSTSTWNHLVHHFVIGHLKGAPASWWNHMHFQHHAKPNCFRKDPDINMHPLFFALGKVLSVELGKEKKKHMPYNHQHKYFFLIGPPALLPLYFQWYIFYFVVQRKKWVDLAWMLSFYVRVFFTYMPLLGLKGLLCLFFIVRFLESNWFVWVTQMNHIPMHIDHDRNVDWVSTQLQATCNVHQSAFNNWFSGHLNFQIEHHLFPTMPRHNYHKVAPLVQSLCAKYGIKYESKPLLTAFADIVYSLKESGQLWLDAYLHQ
Outline: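 Rat liver microsome fraction (30 μg/well) preincubated 15 min with test compound at room temperature in 10 mM Tris-HCl pH 7.5, 100 mM KCl, 10 mM NaF buffer, 200 μL/well; bound ligand trapped on GF/C filters, washed 5× with ice-cold buffer, counted by scintillation. Nonspecific binding with 10 μM unlabeled T-3364366; IC50 from three-parameter logistic fit.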

[13] = Drug metabolism in mouse hepatocytes assessed as 3-(5-(4-fluorophenyl)-4-hydroxy-2-oxooxazolidin-3-yl)phenyl hydrogen sulfate formation by LC-MS/MS analysis; type: ADME, cell-based, Hepatocyte; outline: as §2
[14] = biological target: Acyl-CoA (8-3)-desaturase (Homo sapiens, UniProt O60427); experiment: Inhibition of D5D in human HepG2 cells assessed as [14C]AA formation from [14C]DGLA preincubated for 30 mins followed by [14C]eicosatrienoic acid addition measured after 3 hrs by TLC analysis; type: cell-based
Acyl-CoA (8-3)-desaturase (Homo sapiens, UniProt O60427), sequence (O60427 whole entry): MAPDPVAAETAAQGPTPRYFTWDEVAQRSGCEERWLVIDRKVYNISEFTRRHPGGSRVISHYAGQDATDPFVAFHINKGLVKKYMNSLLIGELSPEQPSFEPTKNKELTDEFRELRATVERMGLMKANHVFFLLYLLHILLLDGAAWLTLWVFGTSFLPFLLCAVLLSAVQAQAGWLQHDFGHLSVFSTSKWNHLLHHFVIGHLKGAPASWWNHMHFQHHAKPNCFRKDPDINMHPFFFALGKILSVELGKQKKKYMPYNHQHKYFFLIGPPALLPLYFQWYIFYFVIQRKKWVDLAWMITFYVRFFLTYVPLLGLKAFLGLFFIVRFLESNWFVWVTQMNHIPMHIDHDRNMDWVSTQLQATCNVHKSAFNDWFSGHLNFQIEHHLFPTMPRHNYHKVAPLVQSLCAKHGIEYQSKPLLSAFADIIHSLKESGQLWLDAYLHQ
Outline: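 HepG2 plated at 1 × 10^5 cells/well, cultured overnight in DMEM/10% FBS, PBS-washed, then preincubated 30 min at 37 °C with compound in DMEM with penicillin/streptomycin and 0.3% BSA. 0.1 μCi [14C]eicosatrienoic acid added and cells incubated 3 h at 37 °C; lipids saponified overnight at 55 °C with NaOH, acidified, extracted with chloroform/MeOH, separated by TLC.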

Liver [15] = experiment: Drug metabolism in mouse liver assessed as (2S,3S,4S,5R,6S)-6-(3-(5-(4-fluorophenyl)-2-oxooxazolidin-3-yl)phenoxy)-3,4,5-trihydroxytetrahydro-2H-pyran-2-carboxylic acid formation at 488 mg/kg/day, po by LC-MS/MS analysis; type: ADME, organism-based; details: in vivo; outline: as §1

Drug metabolism (Liver [1]): Metabolite_Notdetected
Drug metabolism [2]: Metabolite_Notdetected
Stability [3]: 22.5%
Drug metabolism (Liver [4]): 0.25 to 0.65 µg/g
Drug metabolism [5]: Metabolite_Notdetected
Stability [6]: 2.3%
Drug metabolism (Liver [7]): 0.48 to 1.78 µg/g
Drug metabolism (Liver [8]): 4.41 to 12.9 µg/g
Drug metabolism [9]: Metabolite_Notdetected
Drug metabolism [10]: Metabolite_Notdetected
Drug metabolism (Liver [11]): 0.51 to 1.21 µg/g
IC50 [12]: 8.5 nM
Drug metabolism [13]: Metabolite_Notdetected
IC50 [14]: 4.1 nM
Drug metabolism (Liver [15]): 0.83 to 2.5 µg/g
SMILES: COc1cccc(N2CC(c3ccc(F)cc3)OC2=O)c1 (racemic)
